Experiments:
[1] = tested on: Staphylococcus aureus subsp. aureus Mu50; experiment: Inhibition of quorum sensing system in methicillin-resistant Staphylococcus aureus Mu50 assessed as potentiation of vancomycin-mediated reduction in CFU/biofilm at 100 uM preincubated for 20 hrs followed by vancomycin addition measured after 24 hrs (reference value: 30 +/- 14%)
[2] = tested on: Staphylococcus aureus; experiment: Growth inhibition of methicillin-resistant Staphylococcus aureus Mu50 after 20 hrs by broth microdilution method
Outline: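 MRSA Mu50 grown in Mueller-Hinton broth at 37 °C, aerobic. MIC found in triplicate in flat-bottom 96-well plates, using a procedure from earlier work. Highest concentration tested was […].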

[3] = tested on: Staphylococcus aureus subsp. aureus Mu50; experiment: Inhibition of quorum sensing system in methicillin-resistant Staphylococcus aureus Mu50 assessed as potentiation of vancomycin-mediated reduction in CFU/biofilm at 100 uM after 24 hrs (reference value: 30 +/- 14%)
[4] = Inhibition of quorum sensing system in methicillin-resistant Staphylococcus aureus Mu50 assessed as potentiation of vancomycin-mediated reduction in CFU/biofilm preincubated for 20 hrs followed by vancomycin addition measured after 24 hrs; set-up: species or system Staphylococcus aureus subsp. aureus Mu50
[5] = Inhibition of quorum sensing system in methicillin-resistant Staphylococcus aureus Mu50 assessed as potentiation of vancomycin-mediated reduction in CFU/biofilm after 24 hrs; set-up: species or system Staphylococcus aureus subsp. aureus Mu50

SMILES	inhibition [1] [%]	MIC [2] [µM]	inhibition [3] [%]	EC50 [4] [µM]	EC50 [5] [µM]
O=C(NC[C@@H]1CN[C@H](CNC(=O)c2ccccc2Cl)C1)c1ccccc1	62	> 500	47	–	–
O=C(NC[C@@H]1O[C@H](CNC(=O)c2ccccc2Cl)[C@@H](O)[C@H]1O)c1ccccc1	93	> 500	95	2.6	3.71
O=C(NC[C@]1(O)CO[C@H](CNC(=O)c2ccccc2Cl)[C@H]1O)c1ccccc1	88	> 500	92	0.389	7.98
O=C(NC[C@H]1CN(C(=O)c2ccccc2Cl)CCO1)c1ccccc1	-7	> 500	41	–	–
O=C(OC[C@H]1OC(O)[C@@](O)(COC(=O)c2cc(O)c(O)c(O)c2)[C@@H]1O)c1cc(O)c(O)c(O)c1 (stereo not given in full) [HAMAMELITANNIN]	57	> 500	57	146	165
O=C(NC[C@@H]1C[C@H](CNC(=O)c2ccccc2Cl)CN1)c1ccccc1	54	> 500	50	–	–
O=C(NC[C@H]1CN(C(=O)c2ccccc2)CCO1)c1ccccc1Cl	-6	> 500	51	–	–
O=C(NC[C@@H]1CO[C@H](CNC(=O)c2ccccc2Cl)CO1)c1ccccc1	95	> 500	91	5.57	13.1
O=C(NC[C@]1(O)CO[C@H](CNC(=O)c2ccccc2Cl)C1)c1ccccc1	21	> 500	65	–	–

Reference: ChEMBL document CHEMBL3994574, “Novel hamamelitannin analogues for the treatment of biofilm related MRSA infections-A scaffold hopping approach” (Eur J Med Chem, 2017)
